Source: PubChem BioAssay (several laboratories)
GPR7 antagonist – human neuropeptides B/W receptor 1 antagonism. P48145. GPR7-expressing cells, fluorescence antagonist assay. inhibition, % at 4.4 µM. 290,000 tested, 1.1% active. AID 1861; in the data active = inhibition above about 16%, passing the limit was not always enough;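 also: cells stimulated with the agonist NPW; 0% = agonist with vehicle and 100% = vehicle without agonist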
Target sequence (P48145 whole entry, looked up): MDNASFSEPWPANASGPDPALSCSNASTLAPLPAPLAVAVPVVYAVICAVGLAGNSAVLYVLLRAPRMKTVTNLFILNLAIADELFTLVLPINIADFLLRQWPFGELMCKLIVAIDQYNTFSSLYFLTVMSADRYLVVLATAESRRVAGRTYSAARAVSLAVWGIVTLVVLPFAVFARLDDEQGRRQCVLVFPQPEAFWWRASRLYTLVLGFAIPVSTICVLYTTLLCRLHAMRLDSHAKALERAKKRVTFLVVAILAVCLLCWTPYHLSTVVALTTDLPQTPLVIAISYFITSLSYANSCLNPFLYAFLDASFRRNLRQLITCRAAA
TAAR1 antagonist – antagonists of human TAAR1 | Q96RJ0 | CHO RD-HGA16 TAAR1, Fluo-8 calcium fluorescence, antagonist | inhibition, % at 3 µM | 360,000 tested, 1.5% active;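 active = inhibition above a per-plate cutoff, the mean inhibition of test compounds on that plate plus 3 SD, cut at about 49% in these data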;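 also: 0% = DMSO plus EC80 beta-PEA response and 100% = DMSO alone without agonist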
Target sequence (Q96RJ0 whole entry, looked up): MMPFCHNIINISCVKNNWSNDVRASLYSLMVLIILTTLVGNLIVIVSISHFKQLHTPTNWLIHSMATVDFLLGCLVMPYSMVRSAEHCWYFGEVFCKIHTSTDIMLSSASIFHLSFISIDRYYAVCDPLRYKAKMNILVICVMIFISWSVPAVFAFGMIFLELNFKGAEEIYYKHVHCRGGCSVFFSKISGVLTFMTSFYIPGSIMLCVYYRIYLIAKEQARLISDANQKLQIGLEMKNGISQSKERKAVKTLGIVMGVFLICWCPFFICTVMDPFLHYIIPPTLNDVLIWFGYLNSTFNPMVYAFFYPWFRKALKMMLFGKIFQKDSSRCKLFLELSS
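Test system: CHO RD-HGA16 cells bearing hTAAR1 | Reagent: β-PEA, EC80 | Compound dosing: 3 µM, single point | Schedule: Dye loading 75 min at 37 °C, then 30 min room temperature | Signal: Calcium fluorescence with Fluo-8 | Evaluation: Percent inhibition of PEA-evoked calcium signal, max/basal emission ratio | Control set: DMSO-only wells and EC80 β-PEA-stimulated wells | Repeats: Singlicate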
MPTP block – blocks calcium-induced mitochondrial swelling. inhibition, % at 10 µM. isolated mouse mitochondria, Ca2+ swelling absorbance, 30 min. AID 602449. 360,000 tested, 1.4% active;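 active = inhibition of 50% or more, scaled per plate between neutral and stimulator controls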;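 also: 0% = DMSO wells given calcium and 100% = 1 mM EGTA wells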
TAAR1 agonist – human TAAR1 agonism | Q96RJ0 | CHO RD-HGA16 TAAR1, Fluo-8 calcium fluorescence; vehicle wells 0%, saturating PEA agonist 100% | activation, % at 3 µM | 360,000 tested, 0.99% active | AID 624467;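 active = activation above the mean activation of all test compounds in the run plus 3 SD, cut at about 38% in these data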
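Signal – calcium-sensitive Fluo-8 signal, excitation 470-495, emission 515-575 nm · System – RD-HGA16 (CHO) cells co-expressing Gα16 and hTAAR1 · Incubation – 17-24 h seeding, 75 min 37 °C dye, 30 min RT · Compound dosing – 3 µM single concentration · Repeats – no replicates (n 1)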
DAGLB inhibitor – blocks human DAGLB lipase activity; Q8NCG7; HEK293T DAGLB membrane lysate, EnzChek fluorogenic substrate; inhibition, % at 5.17 µM; 340,000 tested, 0.059% active; in the data active = inhibition above about 34%;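 also: 0% = enzyme with vehicle and 100% = wells lacking enzyme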
MPTP counter – membrane potential counter-screen of mitochondrial pore inhibitors; 5,000 tested, 78% active; shares compounds with MPTP block; isolated mitochondria, Rhodamine 123 fluorescence; inhibition, % at 10 µM; in the data active = inhibition above about 22%;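 also: 0% = DMSO vehicle and 100% = positive control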
MPTP abs DR – MPTP inhibition, dose response swelling confirmation; shares compounds with MPTP block; isolated mitochondria swelling, absorbance; IC50, µM; 780 tested, 58% active; in the data active = IC50 below about 20 µM
MPTP cs DR – MPTP inhibitor counter-screen activity, dose response | shares compounds with MPTP block | isolated mitochondria counterscreen, fluorescence read-out | IC50, µM | 780 tested, 49% active | AID 651564; in the data active = IC50 below about 80 µM
* = called active by the depositor; / = no result shown. A selection: hits, their analogues and other compounds. The true share with any hit is near 4%.

SMILES | GPR7 antagonist | TAAR1 antagonist | MPTP block | TAAR1 agonist | DAGLB inhibitor | MPTP counter | others
Cc1nonc1NC(=O)CSc1nc(C23CC4CC(CC(C4)C2)C3)nc2ccccc12 | -11 | -16 | 79* | 2 | -24 | 72*
C#CCN(Cc1ccco1)C(=O)c1nnc2c3ccccc3n(S(=O)(=O)c3ccccc3)c2n1 | / | -14 | / | 0 | / | /
N#CCCN(C(=O)COC(=O)C1CCN(S(=O)(=O)c2ccc3c(c2)OCCO3)CC1)c1ccccc1 | / | -19 | 0 | 1 | -2 | /
CS(=O)(=O)c1ccc2nc(NC(=O)Nc3ccc(Cl)c(Cl)c3)sc2c1 | -7 | 4 | 95* | 7 | 2 | 71*
COc1cccc(C(=O)Nn2c(-c3cccs3)nc3ccccc3c2=O)c1OC | -2 | 36 | 2 | 8 | -1 | /
CCOc1ccc(/C=N/NC(=O)c2cc(-c3ccccc3)nc3ccccc23)cc1O | -5 | 44 | 1 | 8 | 1 | /
CSc1nc(Oc2ccc3ccccc3c2)c2ccccc2n1 | 1 | 0 | 80* | 2 | -9 | 5 | MPTP abs DR=9.4*;MPTP cs DR=>80
O=[N+]([O-])c1ccc(N/N=C2\CC3CC=CC23)c([N+](=O)[O-])c1 (stereo unspecified) | -10 | -7 | 92* | 0 | -3 | 75*
CCOC(=O)COn1c(-c2cccc(Cl)c2)nc2ccc([N+](=O)[O-])cc21 | 15 | 17 | 57* | 7 | -1 | 81*
Cc1ccc(S(=O)(=O)Nc2nc3ccccc3nc2Nc2cccc(S(=O)(=O)N3CCCC3)c2)cc1 | 5 | 9 | 82* | 0 | 3 | 41*
Cc1ccc(NC(=S)NNC(=O)c2ccc(N3CCOCC3)c([N+](=O)[O-])c2)cc1Cl | -10 | 6 | 88* | 7 | 16 | 56*
O=c1[nH]c(-c2ccccc2F)nc2c1sc(=S)n2Cc1ccccc1 | -6 | -4 | 66* | 4 | 9 | 69*
O=C(Nc1ccc(Br)cc1)NC1CCCCCCC1 | 2 | 25 | 88* | 0 | -12 | 96*
CCc1ccc(NC(=O)c2ccc(F)c(S(=O)(=O)NCC3COc4ccccc4O3)c2)cc1 (stereo unspecified) | -3 | 46 | 84* | 6 | -2 | 78*
O=C(C1CC1)N1CCC(c2nc(-c3ccc(S(=O)(=O)N4CCCC4)cc3)no2)CC1 | 8 | 4 | 0 | 4 | 0 | /
NS(=O)(=O)c1ccc(CCNC(=O)c2ccc[nH]c2=S)cc1 | 4 | 2 | 0 | -1 | 1 | /
COc1ccc(N=c2cc(-c3ccc(OC)cc3)oc3ccccc23)cc1 | 4 | 33 | 27 | 6 | -9 | /
CCOc1ccc(CCNC(=O)c2[nH]c(C)c(C(C)=O)c2CC)cc1OCC | 0 | -4 | 3 | 4 | 0 | /
COc1ccc(CC2(CO)CCN(CC3=Cc4cc(Cl)ccc4OC3)CC2)cc1 | 5 | 11 | 97* | 17 | -5 | 107*
Cc1cc([N+](=O)[O-])ccc1NC(=O)/C=C/c1cccs1 | 2 | 0 | 83* | 7 | -1 | 31*
Cc1cc(C)c(O)c(-c2cc(C(=O)Nc3cccnc3)[nH]n2)c1 | -3 | 36 | 59* | 4 | 0 | 60*
O=C(CSc1nc2cc(Cl)c(Cl)cc2[nH]1)c1ccc2c(c1)OCO2 | -5 | 38 | 78* | -2 | -4 | 73*
CC(C)CCN1C(=O)c2ccc(C(=O)Nc3ccc(Br)cc3C(=O)O)cc2C1=O | 0 | -1 | 93* | 0 | 9 | 46*
CCn1c(CNc2ccc(Cl)cc2)nnc1SCc1ccc(C)cc1 | 11 | 5 | 0 | 5 | -21 | /
Cc1cccc2sc(NC(=O)C3CCN(S(=O)(=O)c4cc([N+](=O)[O-])ccc4Cl)CC3)nc12 | 11 | 38 | 100* | 4 | -1 | 75*
SMILES | GPR7 antagonist | TAAR1 antagonist | MPTP block | TAAR1 agonist | DAGLB inhibitor | MPTP counter | others
CC(C)(C)c1ccc(NC(=O)Nc2ccc(F)cc2)cc1 | 24* | 94* | 99* | 12 | / | 88*
Cc1cccc(CN2CCC(n3nccc3NC(=O)CCCc3ccccc3)CC2)c1 | / | -20 | 2 | 5 | -3 | /
Cc1nn(-c2cccc(Cl)c2)c2nc(C(F)(F)F)[nH]c(=O)c12 | -10 | -1 | 98* | 0 | 3 | 53*
CC(C)C[C@H](NC(=O)c1nccs1)C(=O)N1CCC[C@H]1C(=O)NCc1ccccc1 | / | 4 | / | 3 | / | /
O=C1NC(=O)C(=Cc2ccc(Cl)c(Cl)c2)S1 | / | -2 | 73* | 3 | 13 | 92*
Cc1nn(Cc2noc(C(=O)NC3CCC(C)CC3)n2)c(C)c1Br (stereo unspecified) | -7 | -18 | 59* | 2 | -3 | 58*
CC(C)[C@H](NC(=O)c1ccccc1)C(=O)N1CCC[C@H]1C(=O)NCc1ccccc1 | / | -25 | / | -1 | / | /
O=C(Nc1ccccc1)Nc1ccc(-n2ccc(C(F)(F)F)n2)cc1 | -16 | 58* | 79* | 12 | -10 | 82*
CCCCNC(=O)c1nc(C2CCN(S(=O)(=O)c3ccc(Cl)cc3)CC2)oc1-c1ccccc1 | / | 1 | 0 | 0 | / | /
Cc1ccc([C@H]2C[C@@H](n3cc(COC(=O)c4ccccc4)nn3)[C@H](O)CN2C(=O)c2cccs2)cc1 | / | 23 | 0 | 8 | -4 | /
CSc1nsc(/C=C/Nc2ccc(F)cc2)c1C#N | 7 | 0 | 60* | 12 | 0 | 31*
Cc1ccc(C2CC2C(=O)NNC(=S)Nc2ccc(Cl)cc2)cc1 (stereo unspecified) | -13 | 4 | 53* | 4 | 0 | 73*
Cc1ccc(S(=O)(=O)N2[C@@H](c3cccc(Cl)c3)C(C(=O)O)=CC[C@H]2c2ccc(C(C)C)cc2)cc1 | / | 46 | 4 | 11 | 10 | /
Cc1cc(-c2ccc(C)c(S(=O)(=O)NCCCN3CCN(c4ccccc4F)CC3)c2)on1 | 21 | 19 | 72* | 7 | -1 | 85*
Cc1ccc(N(CC(=O)NCCc2ccc(F)cc2)S(=O)(=O)c2ccc(Cl)c([N+](=O)[O-])c2)c(C)c1 | 48* | 16 | 68* | 0 | -9 | 70*
O=C1Cc2ccccc2C(=O)N1 | / | -5 | -1 | 4 | / | /
COc1ccc(/C=C2/Sc3ccc(C(=O)NCCN4CCCCCC4)cc3NC2=O)cc1 | 6 | 14 | 87* | 6 | 3 | -19 | MPTP abs DR=14*;MPTP cs DR=40*
CC1CCCN(C(=O)COC(=O)c2cc(-c3cccs3)nn2-c2ccccc2)C1 (stereo unspecified) | / | -30 | 0 | 1 | 0 | /
CCCc1nc(C)cc(N2CCN(c3ccccc3)CC2)n1 | -2 | -2 | 0 | 2 | 0 | /
C[C@@H](NS(=O)(=O)c1c(F)cccc1F)c1ccccc1 | / | -21 | / | 1 | / | /
COc1ccc(-c2cc(=O)n(-c3ccc([N+](=O)[O-])cc3)[nH]2)cc1 | 12 | 0 | 97* | 1 | 19 | 71*
Cc1sc2ncn(CC(=O)NCc3ccccc3)c(=O)c2c1C | -14 | 1 | 1 | 2 | 2 | /
O=C(CNc1cccc(C(F)(F)F)c1)Nc1cccc(S(=O)(=O)N2CCCC2)c1 | / | 18 | 9 | 8 | -10 | /
